Measured values published in ChEMBL document CHEMBL1136237, “2-piperidin-4-yl-benzimidazoles with broad spectrum antibacterial activities” (2003).
Values after ≈ are worked out from the molar mass of the structure shown.

Experiments:
[1] = test system: Enterococcus faecalis; test: Antibacterial activity determined against Enterococcus faecalis ATCC 11823; type: functional
Method in brief: (§1)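 Broth microdilution: an overnight-culture bacterial suspension was added to compound in 2.5% DMSO in water, giving a final inoculum of about 10^2–10^3 CFU/well. Plates were incubated 20–24 h at 37 °C, and growth relative to a no-compound control was read as A595. MIC was given as a range: complete inhibition at the upper concentration, viable cells at the lower.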

[2] = test system: Enterococcus faecium; test: Antibacterial activity determined against Enterococcus faecium ATCC 6569; type: functional; method in brief: as §1
[3] = test system: Enterococcus faecalis; test: Antibacterial activity determined against Enterococcus faecalis ATCC 828; type: functional; method in brief: as §1
[4] = test system: Enterococcus faecalis; test: Anti-bacterial activity determined against Enterococcus faecalis ATCC 49757; type: functional; method in brief: as §1
[5] = test system: Enterococcus faecalis; test: Antibacterial activity determined against Enterococcus faecalis ATCC 4200; type: functional; method in brief: as §1
[6] = test system: Enterococcus faecium; test: Antibacterial activity determined against Enterococcus faecium ATCC 882; type: functional; method in brief: as §1
[7] = Inhibition of bacterial transcription/translation
[8] = test system: Staphylococcus aureus; test: Antibacterial activity determined against Staphylococcus aureus; type: functional; method in brief: as §1
[9] = test system: Escherichia coli; test: Antibacterial activity determined against Escherichia coli; type: functional; method in brief: as §1
[10] = test system: Enterococcus faecalis; test: Antibacterial activity determined against Enterococcus faecalis ATCC 23241; type: functional; method in brief: as §1

## Clc1cc2nc(C3CCNCC3)n(Cc3ccc(CNCCCn4ccnc4)cc3)c2cc1Cl
[1]
  MIC: 6 µM (≈ 2.98 µg/mL)
[2]
  MIC: 6 µM (≈ 2.98 µg/mL)
[3]
  MIC: 6 µM (≈ 2.98 µg/mL)
[4]
  MIC: 12 µM (≈ 5.97 µg/mL)
[5]
  MIC: 12 µM (≈ 5.97 µg/mL)
[6]
  MIC: 12 µM (≈ 5.97 µg/mL)
[7]
  IC50: > 100 µM
[8]
  MIC: 12 µM (≈ 5.97 µg/mL)
[9]
  MIC: 12 µM (≈ 5.97 µg/mL)
[10]
  MIC: 12 µM (≈ 5.97 µg/mL)
